T cruzi inh: blocks replication of Trypanosoma cruzi; AID 1885; 300,000 tested, 1.4% active; T. cruzi beta-gal in NIH3T3, luminescence, 90 h; inhibition, % (concentration not given with the values);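 active = mean inhibition across valid replicates above about 55%, limit read from the data; inconclusive = mean below that limit but half or more replicates reach it; inactive = mean below it, under half of replicates reach it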;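 note: signal also drops with host cell toxicity which is not excluded here; 0% = plate median of DMSO wells and 100% = zero luminescence signal; higher percent means less beta-gal luminescence so fewer parasites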
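assay system = mouse NIH/3T3 fibroblasts infected with β-gal-expressing T. cruzi Tulahuen C4 | input = 5,000 NIH/3T3 host cells per well | buffer or medium = DMEM plus 2% FBS | timing = 3 h host attachment, then at least 90 h co-culture | measured by = GalScreen luminescence, 60 min | evaluation = luminescence reflecting intracellular parasite burden, expressed as percent inhibition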
L major viab: Leishmania major promastigote growth inhibition; Leishmania major promastigotes, resazurin fluorescence viability; inhibition, % at 10 µM; 200,000 tested, 9% active; AID 1063; in the data active = inhibition above about 50%;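 note: promastigotes grown with compound for 44 hours at 28 °C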
Hep lipid drop: hepatic lipid droplet formation modulation; AML12 mouse hepatocytes, oleate lipid droplets, BODIPY imaging; inhibition, % at 6.5 µM; AID 1656; 240,000 tested, 0.4% active;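 active = lipid droplet intensity inhibited by at least 50%, with more than 500 cells counted; inconclusive = wells with under 300 cells, treated as cytotoxic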
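Material – mouse AML12 hepatocyte cell line, fixed after treatment · Compound dosing – one dose, 6.5 µM compound · Times – compound with oleate, overnight · Measured by – Image-based BODIPY and DAPI two-channel analysis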
Redox H2O2 prof: compounds producing H2O2 with reducing agent – biochemical, NIH compound library profiling, artefact control for MLSCN library redox annotation, primary screen. DTT-dependent redox cycling H2O2, phenol red/HRP absorbance; 100% = 100 µM peroxide control, 0% = buffer. activation, % at 10 µM. 200,000 tested, 0.03% active;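 active = activation of at least 50% relative to the plate's high and low controls in the primary single-dose screen; inactive = activation below 50%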;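 note: compound incubated with DTT at 0.8 mM final as the reducing agent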
MPTP inh: permeability transition pore inhibition. inhibition, % at 10 µM. 360,000 tested, 1.4% active. isolated mouse mitochondria, Ca2+ swelling absorbance, 30 min;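 active = inhibition of 50% or more, scaled per plate between neutral and stimulator controls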;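 note: 0% = DMSO wells given calcium and 100% = 1 mM EGTA wells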
DTT redox conf: confirmation of DTT-dependent redox cycling H2O2 generators; shares compounds with Redox H2O2 prof; phenol red-HRP absorbance; EC50, µM; 60 tested, 40% active; AID 1234;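 active = EC50 under a set limit for hydrogen peroxide production with the reducing agent DTT present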
* marks the source's active call; other numbers are inactive results; ? = inconclusive; . = no result given. Only a selection was taken, and hits are over-represented in it overall.

SMILES	T cruzi inh	L major viab	Hep lipid drop	Redox H2O2 prof	MPTP inh	DTT redox conf
CCCCn1nnc(NC(=O)c2ccc([N+](=O)[O-])cc2Cl)n1	8	.	-2	.	4	.
COc1cc(SC)ccc1C(=O)Nc1cc(C)c(OCC(=O)N2CCOCC2)c(C)c1	17	.	12	.	0	.
COc1ccc(CN2C(=O)c3cccnc3C2O)cc1 (stereo unspecified)	-23	-2	18	68*	1	>50
Cc1cccc(CC(=O)N2CCC(N3CCC(C(=O)N4CCOCC4)CC3)CC2)c1	11	35	0	1	-2	.
O=C(COC(=O)c1ccc([N+](=O)[O-])s1)NCc1ccccc1	18	12	2	113*	1	39*
CCOc1ccccc1C(=O)Nc1cnn(Cc2ccc(F)cc2)c1	6	3	0	0	-1	.
N#Cc1ccccc1NC(=O)Nc1cccc(Cl)c1	-24	-1	2	0	2	.
O=S(=O)(Nc1c(S(=O)(=O)c2ccccc2)c2nc3ccccc3nc2n1C1CCCCC1)c1ccccc1	0	0	-4	95*	48	12*
Cc1oc2c(c1C(=O)c1ccc(Cl)cc1)C(=O)C(=O)c1ccccc1-2	?	101*	.	344*	0	6.4*
CNC1=C(N(C(C)=O)c2ccc(Br)cc2)C(=O)c2ccccc2C1=O	70*	99*	-39	108*	2	>50
Cc1cc(/C=C(\C#N)C(=O)NCc2ccco2)c(C)n1-c1cccnc1	5	.	-2	.	2	.
Cc1oc2c(CN3CCOCC3)c(O)ccc2c(=O)c1-c1ccc(Cl)cc1	-4	.	-18	.	-2	.
Cc1cccc(CN2CCN(C(=O)c3cccc4ccccc34)CC2)c1	3	.	-2	.	0	.
CC(=O)Nc1c(S(=O)(=O)c2ccccc2)c2nc3ccccc3nc2n1Cc1ccccc1	19	-2	.	0	-18	.
CCN(C(=O)c1cc2c(=O)[nH]c3ccc(C)cc3c2s1)c1ccccc1F	40	.	0	.	0	.
Nc1ccc(/C=C/C(=O)c2ccco2)cc1	-11	51*	-2	0	0	.
CCOc1ccc2c(=O)c(Oc3ccccc3)c(C)oc2c1	8	3	.	57*	-1	>50
O=C(NCc1ccccn1)c1cccc(NS(=O)(=O)c2cccc(F)c2)c1	-16	-4	6	0	-12	.
CCC(C)n1c(NC(=O)c2ccccc2)c(C#N)c2nc3ccccc3nc21 (stereo unspecified)	16	49	.	63*	3	>50
COc1cccc(CNc2nc(NCC3CC3)nc3ccsc23)c1OC	.	.	.	.	4	.
NC(CO)c1csc(NC(=O)Nc2cccc(Cl)c2)n1 (stereo unspecified)	.	.	.	.	2	.
c1ccc(CN2C3=NCCN3c3ccccc32)cc1	-3	-6	8	0	0	.
CC(=O)Nc1cc(OC(C)=O)c2nonc2c1OC(C)=O	.	101*	.	113*	-2	7.8*
COc1cc([N+](=O)[O-])cc(/C=N/NC(=O)c2ccc(C)nc2)c1O	8	-9	9	1	-14	.
Cc1[nH][nH]c(=O)c1C(c1c(C)[nH][nH]c1=O)c1cn(Cc2ccc(Cl)c(Cl)c2)c2ccccc12	-18	99*	1	0	-1	.
SMILES	T cruzi inh	L major viab	Hep lipid drop	Redox H2O2 prof	MPTP inh	DTT redox conf
CCN(CC(=O)Nc1ccc(OC)cc1)C(=O)c1ccc(OCc2c(C)noc2C)cc1	.	.	.	.	-2	.
COCCn1nnnc1C(c1ccc(C)cc1)N1CCN(Cc2ccc3c(c2)OCO3)CC1 (stereo unspecified)	22	22	.	-2	-2	.
Cc1ccc(C(=O)c2c(C)oc3c2C(=O)C(=O)c2ccccc2-3)cc1	?	100*	.	458*	0	>50
Cc1cc(C)c(S(=O)(=O)/N=C2/C=C(Sc3ncn[nH]3)C(=O)c3ccccc32)cc1C	.	100*	-2	143*	15	23*
CC(C)CN(C(=O)COC(=O)c1ccc([N+](=O)[O-])o1)C1CCS(=O)(=O)C1 (stereo unspecified)	-2	0	20	122*	0	>50
CCCCC(=O)Nc1sc2c(c1C(=O)OCC)CCC(C=O)=C2Cl	-5	99*	.	-5	0	.
CC(NC(=S)NCCCN1CCOCC1)C12CC3CC(CC(C3)C1)C2 (stereo unspecified)	.	86*	8	-1	1	.
O=C(CCCCn1c(=O)c2ccccc2n(Cc2ccccc2F)c1=O)NC1CCN(Cc2ccccc2)CC1	52	72*	5	0	0	.

Screening results as filed in PubChem BioAssay.
